Consider seven molecules from ChEMBL document CHEMBL1143969, “Synthesis and pharmacological evaluation of bicyclic SNC80 analogues with separated benzhydryl moiety” (Bioorg Med Chem, 2008).

pKi: −log10 of the molar value.

For test [1], the target named is T1, Delta-type opioid receptor (Homo sapiens, UniProt P41143). The test is described as follows: Displacement of [3H]deltorphine 2 from human delta opioid receptor expressed in CHOK1 cells at 10 uM. It is filed as cell-based. The conditions noted are these: CHO-K1. The gist of the method: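 Membranes diluted 1:87 in 50 mmol/L Tris-HCl, 5 mmol/L MgCl2, pH 7.4; radioligand solution 10 nmol/L (stock), 0.5% DMSO. Incubated 120 min at rt, filtered through PEI-soaked GF/B filters, washed three times with cold buffer, dried 1 h at 55 °C, scintillation counted. Naloxone defines non-specific binding. Ki determined where inhibition at 10 µM exceeded 50%.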

The target of test [2] is T2, Mu-type opioid receptor (Homo sapiens, UniProt P35372). The test is described as follows: Displacement of [3H]naloxone from human mu opioid receptor expressed in CHOK1 cells at 10 uM. It is filed as cell-based. The conditions noted are these: CHO-K1. The essentials:
(§1)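 Membranes in Tris-HCl pH 7.4 + 0.06% BSA, premixed with wheatgerm agglutinin SPA beads; radioligand solution 10 nmol/L (stock), ~25% DMSO in added solutions. Incubated 150 min at rt, centrifuged 20 min at 500 rpm, counted by scintillation proximity. Naloxone defines non-specific binding. Ki determined where inhibition at 10 µM exceeded 50%.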

Test [3] has as its target T3, Kappa-type opioid receptor (Homo sapiens, UniProt P41145). The test is described as follows: Displacement of [3H]C1-977 from human kappa opioid receptor expressed in HEK293 cells at 10 uM. It is filed as cell-based. The gist of the method: (§2)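 SPA format as for mu: membranes diluted 1:34 in 50 mmol/L Tris-HCl, 0.05% NaN3, pH 7.4, mixed with wheatgerm agglutinin SPA beads; 150 min at rt, centrifugation, scintillation counting. Ki determined where inhibition at 10 µM exceeded 50%.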

The target of test [4] is Nociceptin receptor (Homo sapiens) (UniProt P41146). The test is described as follows: Displacement of [3H]nociceptin from human ORL1 receptor expressed in HEK293 cells at 10 uM. It is filed as cell-based.
In test [5] the target is T1, Delta-type opioid receptor. The test is described as follows: Displacement of [3H]deltorphine 2 from human delta opioid receptor expressed in CHOK1 cells. The class given is cell-based, CHO-K1. The gist of the method:
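Membranes diluted 1:87 in 50 mmol/L Tris-HCl, 5 mmol/L MgCl2, pH 7.4; radioligand solution 10 nmol/L (stock), 0.5% DMSO. Incubated 120 min at rt, filtered through PEI-soaked GF/B filters, washed three times with cold buffer, dried 1 h at 55 °C, scintillation counted. Naloxone defines non-specific binding.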

The target in test [6] is T2, Mu-type opioid receptor. The test is described as follows: Displacement of [3H]naloxone from human mu opioid receptor expressed in CHOK1 cells. It is filed as cell-based, CHO-K1. The gist of the method: as §1
Test [7] concerns the target T3, Kappa-type opioid receptor. The test is described as follows: Displacement of [3H]C1-977 from human kappa opioid receptor expressed in HEK293 cells. It is filed as cell-based. The gist of the method: as §2

T2 sequence (P35372 whole entry): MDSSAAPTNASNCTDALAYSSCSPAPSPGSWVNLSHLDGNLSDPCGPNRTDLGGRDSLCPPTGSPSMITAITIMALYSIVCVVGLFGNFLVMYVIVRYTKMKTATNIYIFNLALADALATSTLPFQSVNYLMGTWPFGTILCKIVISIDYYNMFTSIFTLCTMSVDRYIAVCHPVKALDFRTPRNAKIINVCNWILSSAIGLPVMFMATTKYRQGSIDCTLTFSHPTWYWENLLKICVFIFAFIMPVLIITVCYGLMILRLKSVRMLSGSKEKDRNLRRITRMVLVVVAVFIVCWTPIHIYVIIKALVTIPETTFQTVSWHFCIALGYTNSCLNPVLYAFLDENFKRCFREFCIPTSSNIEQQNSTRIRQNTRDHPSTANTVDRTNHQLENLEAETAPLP
Chain of Nociceptin receptor (Homo sapiens) (P41146 whole entry): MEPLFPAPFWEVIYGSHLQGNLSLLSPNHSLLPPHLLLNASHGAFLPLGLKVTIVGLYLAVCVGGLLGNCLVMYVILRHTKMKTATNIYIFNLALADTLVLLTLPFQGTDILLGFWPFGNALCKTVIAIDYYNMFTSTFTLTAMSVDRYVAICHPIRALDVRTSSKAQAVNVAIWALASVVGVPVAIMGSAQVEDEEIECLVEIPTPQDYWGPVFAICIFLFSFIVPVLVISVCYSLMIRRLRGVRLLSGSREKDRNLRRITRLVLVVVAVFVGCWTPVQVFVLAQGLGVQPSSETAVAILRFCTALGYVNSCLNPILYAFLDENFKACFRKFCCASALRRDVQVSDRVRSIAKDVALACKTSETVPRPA
T3 sequence (P41145 whole entry): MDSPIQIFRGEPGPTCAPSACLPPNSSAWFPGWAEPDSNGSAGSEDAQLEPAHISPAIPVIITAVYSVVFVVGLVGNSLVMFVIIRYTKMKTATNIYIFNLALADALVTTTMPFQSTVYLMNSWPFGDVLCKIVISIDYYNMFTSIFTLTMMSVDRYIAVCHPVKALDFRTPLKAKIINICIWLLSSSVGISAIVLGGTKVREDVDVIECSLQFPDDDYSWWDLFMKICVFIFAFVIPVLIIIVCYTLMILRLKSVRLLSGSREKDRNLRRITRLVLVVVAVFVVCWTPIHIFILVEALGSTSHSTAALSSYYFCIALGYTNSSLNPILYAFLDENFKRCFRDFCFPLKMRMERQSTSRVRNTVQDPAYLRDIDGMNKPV
T1 sequence (P41143 whole entry): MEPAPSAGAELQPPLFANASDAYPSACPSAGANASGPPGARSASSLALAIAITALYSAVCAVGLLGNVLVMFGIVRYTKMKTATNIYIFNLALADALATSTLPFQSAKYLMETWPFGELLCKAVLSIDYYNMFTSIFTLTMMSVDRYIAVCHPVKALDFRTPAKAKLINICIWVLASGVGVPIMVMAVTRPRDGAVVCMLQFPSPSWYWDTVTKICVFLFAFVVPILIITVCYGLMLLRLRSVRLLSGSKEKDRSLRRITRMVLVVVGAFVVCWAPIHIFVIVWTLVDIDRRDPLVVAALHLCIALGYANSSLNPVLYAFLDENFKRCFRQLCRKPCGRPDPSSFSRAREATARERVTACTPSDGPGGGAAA

For the molecule `C=CCN1C[C@H]2C(c3ccccc3)=CC[C@@H]1CN2Cc1ccc(C(=O)N(CC)CC)cc1`, the inhibition in test [1] was 87%; on Mu-type opioid receptor [2] it was 91%; in test [3], 31%; in test [4], less than 10%. For the same molecule, the pKi in test [5] is 6.13; on Mu-type opioid receptor [6], 6.60.

`CCCN1C[C@@H]2[C@@H](c3ccccc3)CC[C@H]1CN2Cc1ccc(C(=O)N(CC)CC)cc1`: the inhibition in test [1] is 4%; on Mu-type opioid receptor [2], 44%; in test [3], 49%; in test [4], 3%.

With `C=CCN1C[C@@H]2[C@H](c3ccccc3)CC[C@H]1CN2Cc1ccc(C(=O)N(CC)CC)cc1`, the inhibition is 6% in test [1], 56% on Mu-type opioid receptor [2], 73% in test [3] and 7% in test [4]. In addition, the pKi at Mu-type opioid receptor [6] is 5.14; in test [7], 5.77.

As for `C=CCN1C[C@@H]2C(c3ccccc3)=CC[C@H]1CN2Cc1ccc(C(=O)N(CC)CC)cc1`, the inhibition was determined as 14% in test [1], 56% on Mu-type opioid receptor [2], 76% in test [3] and 9% in test [4]. Also, the pKi on Mu-type opioid receptor [6] is 5.17; in test [7], 6.05.

On to `CCCN1C[C@@H]2C(c3ccccc3)=CC[C@H]1CN2Cc1ccc(C(=O)N(CC)CC)cc1`, for which the inhibition is 20% in test [1], 55% on Mu-type opioid receptor [2], 22% in test [3] and 45% in test [4].

On to `CCCN1C[C@@H]2[C@H](c3ccccc3)CC[C@H]1CN2Cc1ccc(C(=O)N(CC)CC)cc1`, for which the inhibition in test [1] is 4%; at Mu-type opioid receptor [2] it was 61%; in test [3], 63%; in test [4] it was 1%. The results for the pKi (on Mu-type opioid receptor [6]; in test [7]) were 5.24 and 5.62, respectively.

As for `C=CCN1C[C@@H]2[C@@H](c3ccccc3)CC[C@H]1CN2Cc1ccc(C(=O)N(CC)CC)cc1`, the inhibition turned out to be 34% in test [1], 58% at Mu-type opioid receptor [2], 76% in test [3] and 14% in test [4]. For the same molecule, the values for the pKi (on Mu-type opioid receptor [6]; in test [7]) were 5.20 and 5.96, respectively.
